Series [1] has as its target Serine/threonine-protein kinase mTOR (Mus musculus, UniProt Q9JLN9). Put plainly: Inhibition of mTOR in p53-deficient MEF assessed as phosphorylation of S6K1 at Thr389 by immunoblotting. Background: In western blotting, separated proteins are transferred to a membrane and probed.
Series [2] concerns the target Phosphatidylinositol 4,5-bisphosphate 3-kinase catalytic subunit alpha isoform (Homo sapiens, UniProt P42336, S473D). Put plainly: Inhibition of PI3Kalpha in human PC3 cells expressing Akt1 S473D mutant assessed as phosphorylation of Akt Thr308 by immunoblotting. The series is classed as cell-based, PC-3.
Series [3] concerns the target Serine/threonine-protein kinase mTOR (Homo sapiens, UniProt P42345).
Series [4] can be described thus: Volume of distribution at steady state in C57BL/6 mouse at 1 mg/kg, iv. The series is classed as ADME, organism-based. Also noted: dose 1 mg/kg, route intravenous. The note with it: in vivo, read-out: Vdss.
Series [5] can be described thus: Cmax in C57BL/6 mouse at 10 mg/kg, po. The series is classed as ADME, organism-based. The arrangement: dose 10 mg/kg, route oral. Conditions: in vivo.
For series [6], the system named is Mus musculus. Briefly: In vivo inhibition of mTOR complex 1 in C57BL/6 mouse liver assessed as reduction of S6 phosphorylation at S235/236 at 20 mg/kg, ip after up to 10 hrs by Western blotting. Also noted: dose 20 mg/kg. The series is classed as functional, organism-based. The gist of the method:
(§1)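 They received a single IP dose of 20 mg/kg (NMP stock diluted 1:4 with 50% PEG400) for 2, 6 or 10 h; vehicle controls were dosed for 10 h. Mice were re-fed 1 h before sacrifice. Liver and lung were sonicated in HEPES pH 7.4 lysis buffer with phosphatase and protease inhibitors. Lysates were Bradford-normalized and immunoblotted for Akt S473 and S6 S235/236.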

Series [7] is described as follows: AUC in C57BL/6 mouse at 10 mg/kg, po. Also noted: dose 10 mg/kg, route oral. The note with it: plasma. The series is classed as ADME, organism-based.
Series [8] in a line: Cmax in Swiss albino mouse at 10 mg, ip. The series is classed as ADME, organism-based. The arrangement: dose 10 mg, route intraperitoneal. The note with it: in vivo.
Series [9] deals with Phosphatidylinositol 4-kinase alpha (Homo sapiens, UniProt P42356). Put plainly: Inhibition of PI4Kalpha. The gist of the method:
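Biochemical LanthaScreen enzymatic lipid kinase assay run as an outsourced profiling service. Inhibitor at 10 concentrations, three-fold serial dilutions starting from 1 μM. ATP at the apparent ATP Km for the assay. IC50 derived from the dose-response.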

Series [10] can be described thus: Tmax in C57BL/6 mouse at 10 mg/kg, po. Conditions: in vivo. The series is classed as ADME, organism-based. Also noted: dose 10 mg/kg, route oral.
Series [11] is described as follows: Mean retention time in C57BL/6 mouse at 10 mg/kg, po. The series is classed as ADME, organism-based. Also noted: dose 10 mg/kg, route oral. Conditions: in vivo.
Series [12] is described as follows: AUC in Swiss albino mouse at 10 mg, ip. The series is classed as ADME, organism-based. The note with it: plasma.
Series [13] concerns Mus musculus. Put plainly: In vivo inhibition of mTOR complex 2 in C57BL/6 mouse assessed as reduction of Akt1 phosphorylation at S473 at 20 mg/kg, ip after 2 to 3 hrs by Western blotting.
Series [14] in a line: Mean retention time in C57BL/6 mouse at 1 mg/kg, iv. The series is classed as ADME, organism-based. The arrangement: dose 1 mg/kg, route intravenous. Conditions: in vivo.
Series [15] can be described thus: Tmax in Swiss albino mouse at 10 mg, ip. The series is classed as ADME, organism-based. Conditions: in vivo.
Series [16] can be described thus: Cmax in C57BL/6 mouse at 1 mg/kg, iv. Also noted: dose 1 mg/kg, route intravenous. The note with it: in vivo. The series is classed as ADME, organism-based.
The subject of series [17] is Mus musculus. Briefly: In vivo inhibition of mTOR complex 1 in C57BL/6 mouse lung assessed as reduction of S6 phosphorylation at S235/236 at 20 mg/kg, ip after up to 6 hrs by Western blotting. The series is classed as functional, organism-based. Also noted: dose 20 mg/kg. The gist of the method: as §1
Series [18] can be described thus: AUC in C57BL/6 mouse at 1 mg/kg, iv. The series is classed as ADME, organism-based. Conditions: plasma. Also noted: dose 1 mg/kg, route intravenous.

The source made the active and inactive calls. The rule behind the calls is not given here.

For orientation: IC50 means the concentration that inhibits the measured activity by half. By Cmax is commonly meant the peak of the concentration-time curve. Usually AUC stands for concentration integrated over time. A lower AUC goes with less exposure. As usually defined, the Tmax is the time from dosing to the highest level. The MRT is a mean duration of stay, worked out from the concentration-time curve.

Sequence of Phosphatidylinositol 4,5-bisphosphate 3-kinase catalytic subunit alpha isoform (P42336 whole entry, looked up, stated change not applied, canonical isoform): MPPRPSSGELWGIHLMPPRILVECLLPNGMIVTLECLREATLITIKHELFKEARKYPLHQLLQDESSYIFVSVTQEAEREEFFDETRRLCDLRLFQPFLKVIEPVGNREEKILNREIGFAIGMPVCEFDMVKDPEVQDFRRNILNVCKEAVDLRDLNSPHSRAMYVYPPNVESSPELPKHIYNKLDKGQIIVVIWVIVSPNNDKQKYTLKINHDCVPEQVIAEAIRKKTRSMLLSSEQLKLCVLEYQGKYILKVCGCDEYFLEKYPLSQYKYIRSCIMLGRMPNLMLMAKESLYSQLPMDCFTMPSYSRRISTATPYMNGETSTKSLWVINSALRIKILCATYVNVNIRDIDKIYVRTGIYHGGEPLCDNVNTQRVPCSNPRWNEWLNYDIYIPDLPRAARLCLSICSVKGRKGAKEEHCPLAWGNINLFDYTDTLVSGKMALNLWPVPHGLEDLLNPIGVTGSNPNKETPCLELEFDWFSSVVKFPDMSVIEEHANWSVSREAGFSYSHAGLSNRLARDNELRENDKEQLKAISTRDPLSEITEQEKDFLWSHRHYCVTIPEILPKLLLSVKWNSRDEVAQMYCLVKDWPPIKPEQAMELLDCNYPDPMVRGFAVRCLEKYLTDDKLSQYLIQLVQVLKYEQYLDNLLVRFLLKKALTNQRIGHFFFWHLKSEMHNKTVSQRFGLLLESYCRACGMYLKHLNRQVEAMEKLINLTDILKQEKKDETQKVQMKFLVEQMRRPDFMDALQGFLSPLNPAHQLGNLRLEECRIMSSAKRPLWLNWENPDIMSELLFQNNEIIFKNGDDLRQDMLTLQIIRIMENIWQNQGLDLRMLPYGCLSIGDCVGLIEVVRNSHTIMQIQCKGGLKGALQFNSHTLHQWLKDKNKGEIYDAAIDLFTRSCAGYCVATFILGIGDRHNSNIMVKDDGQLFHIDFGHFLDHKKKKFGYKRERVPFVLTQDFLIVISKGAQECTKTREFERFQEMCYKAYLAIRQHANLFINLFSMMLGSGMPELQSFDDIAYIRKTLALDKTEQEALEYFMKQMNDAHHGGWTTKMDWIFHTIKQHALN
Sequence of Phosphatidylinositol 4-kinase alpha (P42356 whole entry): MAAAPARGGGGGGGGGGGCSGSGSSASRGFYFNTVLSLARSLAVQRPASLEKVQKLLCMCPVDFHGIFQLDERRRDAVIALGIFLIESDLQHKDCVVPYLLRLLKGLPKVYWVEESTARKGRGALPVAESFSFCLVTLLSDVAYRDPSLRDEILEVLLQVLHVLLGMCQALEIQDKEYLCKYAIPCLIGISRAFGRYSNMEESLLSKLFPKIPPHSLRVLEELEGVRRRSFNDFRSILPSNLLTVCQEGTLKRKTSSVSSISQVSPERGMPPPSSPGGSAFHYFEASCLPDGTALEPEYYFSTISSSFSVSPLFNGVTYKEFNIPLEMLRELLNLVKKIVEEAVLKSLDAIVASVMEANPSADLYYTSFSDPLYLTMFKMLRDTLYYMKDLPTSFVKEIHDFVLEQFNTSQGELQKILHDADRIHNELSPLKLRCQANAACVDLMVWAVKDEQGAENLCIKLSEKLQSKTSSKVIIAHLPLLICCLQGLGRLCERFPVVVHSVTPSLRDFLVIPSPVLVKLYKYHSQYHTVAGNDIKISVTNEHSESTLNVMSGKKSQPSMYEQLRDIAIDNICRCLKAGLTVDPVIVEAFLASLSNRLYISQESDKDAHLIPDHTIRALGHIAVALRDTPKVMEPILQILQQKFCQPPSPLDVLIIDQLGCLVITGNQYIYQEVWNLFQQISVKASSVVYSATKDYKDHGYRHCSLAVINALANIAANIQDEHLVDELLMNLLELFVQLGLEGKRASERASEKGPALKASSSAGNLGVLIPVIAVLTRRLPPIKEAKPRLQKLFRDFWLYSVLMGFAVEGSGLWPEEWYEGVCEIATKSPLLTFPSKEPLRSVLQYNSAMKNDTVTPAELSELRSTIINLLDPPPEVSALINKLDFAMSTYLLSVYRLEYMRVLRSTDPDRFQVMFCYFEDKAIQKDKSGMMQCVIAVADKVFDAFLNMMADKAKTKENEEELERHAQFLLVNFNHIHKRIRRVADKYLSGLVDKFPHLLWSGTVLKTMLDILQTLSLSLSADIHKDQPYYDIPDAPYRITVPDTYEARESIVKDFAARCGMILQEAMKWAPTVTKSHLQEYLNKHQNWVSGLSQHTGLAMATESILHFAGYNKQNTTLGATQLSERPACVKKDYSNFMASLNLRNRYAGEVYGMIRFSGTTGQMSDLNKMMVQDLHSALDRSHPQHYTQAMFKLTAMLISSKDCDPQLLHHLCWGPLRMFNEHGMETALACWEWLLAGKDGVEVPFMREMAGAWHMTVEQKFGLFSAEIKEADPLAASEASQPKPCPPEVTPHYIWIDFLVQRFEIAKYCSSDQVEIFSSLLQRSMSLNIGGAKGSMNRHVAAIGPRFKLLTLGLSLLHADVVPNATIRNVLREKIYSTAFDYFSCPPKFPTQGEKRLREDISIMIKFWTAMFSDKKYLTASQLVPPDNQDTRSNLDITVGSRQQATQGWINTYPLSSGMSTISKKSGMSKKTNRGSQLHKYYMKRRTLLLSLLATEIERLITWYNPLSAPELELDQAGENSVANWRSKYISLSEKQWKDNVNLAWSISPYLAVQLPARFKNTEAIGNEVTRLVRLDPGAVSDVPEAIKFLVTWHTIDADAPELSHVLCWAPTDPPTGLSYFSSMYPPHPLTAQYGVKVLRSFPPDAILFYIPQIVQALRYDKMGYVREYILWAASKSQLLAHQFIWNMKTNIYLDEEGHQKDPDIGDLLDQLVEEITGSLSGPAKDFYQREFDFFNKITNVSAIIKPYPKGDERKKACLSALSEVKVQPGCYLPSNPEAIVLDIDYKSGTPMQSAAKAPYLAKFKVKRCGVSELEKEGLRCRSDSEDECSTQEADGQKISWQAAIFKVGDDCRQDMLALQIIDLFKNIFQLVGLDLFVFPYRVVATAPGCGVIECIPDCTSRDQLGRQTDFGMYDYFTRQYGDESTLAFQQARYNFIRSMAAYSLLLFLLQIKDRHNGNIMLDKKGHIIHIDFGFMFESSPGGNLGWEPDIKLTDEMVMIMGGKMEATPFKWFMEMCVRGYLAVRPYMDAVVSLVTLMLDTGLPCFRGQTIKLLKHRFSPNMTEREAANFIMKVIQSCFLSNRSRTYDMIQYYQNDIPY

For the compound `CCC(=O)N1CCN(c2ccc(N3C(=O)OCc4cnc5ccc(-c6cnc7ccccc7c6)cc5c43)cc2C(F)(F)F)CC1`, the half-inhibitory concentration (IC50) in [1] was greater than 300 nM.
Take `O=C(CN1CCOCC1)N1CCC(c2ccc(-n3c(=O)ccc4cnc5ccc(-c6cnc7ccccc7c6)cc5c43)cc2C(F)(F)F)CC1`: the IC50 in series [1] came to 5 nM.
On to `O=C(O)N1CCN(c2ccc(Nc3ccnc4ccc(-c5cnc6ccccc6c5)cc34)cc2C(F)(F)F)CC1`, for which the IC50 in series [2] and in [1] was greater than 300 nM throughout.
Turning to `CCC(=O)N1CCN(c2ccc(N3C(=O)NCc4cnc5ccc(-c6cnc7ccccc7c6)cc5c43)cc2C(F)(F)F)CC1`, the concentration for half-maximal inhibition (IC50) in [1] was greater than 300 nM.
In the case of `CC(=O)N1CCN(c2ccc(-n3c(=O)ccc4cnc5ccc(-c6cnc7ccccc7c6)cc5c43)cc2C(F)(F)F)CC1`, the values for the 50% inhibitory concentration (IC50) in series [2], in series [3] and in [1] were greater than 300 nM, 5.4 nM and 3 nM, respectively.
With `CCC(=O)N1CCN(c2ccc(-n3c(=O)cc(C)c4cnc5ccc(-c6cnc7ccccc7c6)cc5c43)cc2C(F)(F)F)CC1`, the IC50 in series [1] was greater than 300 nM.
With `CN(C)CCC(=O)N1CCN(c2ccc(Nc3ccnc4ccc(-c5cnc6ccccc6c5)cc34)cc2C(F)(F)F)CC1`, the IC50 in [2] and in [1] was greater than 300 nM throughout.
Consider `CCC(=O)N1CCN(c2ccc(-n3c(=O)ccc4cnc5ccc(-c6cnc7ccccc7c6)cc5c43)cc2C(F)(F)F)CC1` [TORIN1], for which, in series [4], the Vd stood at 0.59 L/kg. Also, the values for the peak concentration (Cmax) in series [5], in [8] and in [16] were 223 ng/mL, 5120 ng/mL and 2760 ng/mL, respectively. Moreover, the inhibition result in series [6], in series [13] and in series [17] was “Active” in each case. Further, the area under the curve (AUC) in [7] was 396 ng·h/mL; in series [12], 5720 ng·h/mL; in [18], 720 ng·h/mL. The compound further registered an IC50 in [9] greater than 10000 nM. In addition, the time of peak concentration (Tmax) in series [10] is 15 min; in [15], 4.8 min. For the same compound, the figures for the MRT in series [11] and in [14] were 90.6 min and 25.8 min, respectively.
In the case of `CCC(=O)N1CCN(c2ccc(-n3c(=O)c(C)cc4cnc5ccc(-c6cnc7ccccc7c6)cc5c43)cc2C(F)(F)F)CC1`, the IC50 in [1] turned out to be 100 nM.
With `CCC(=O)N1CC=C(c2ccc(-n3c(=O)ccc4cnc5ccc(-c6cnc7ccccc7c6)cc5c43)cc2C(F)(F)F)CC1`, in series [1], the half-maximal inhibitory concentration (IC50) turned out to be 30 nM.
As for `CCC(=O)N1CCN(c2ccc(-n3c(=O)n(C)c(=O)c4cnc5ccc(-c6cnc7ccccc7c6)cc5c43)cc2C(F)(F)F)CC1`, the IC50 in [1] was 300 nM.
